Rows were chosen to be rich in hits. Some 0.55% of all compounds tested hit in one or more screens of this group.
TRPML3 ag: agonists of human TRPML3 channel; 220,000 compounds, 0.29% hits; activation, % at 3 µM; Q8TDD5; HEK293 TRPML3-YFP, Fluo-8 calcium fluorescence; 100% = the carbachol control signal;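 active = activation above its plate's cutoff, the mean activation of the plate's test wells plus 3 SD, cut at about 12% in these data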;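 also: 0% = DMSO only wells and 100% = carbachol wells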
Target sequence (Q8TDD5 whole entry, looked up): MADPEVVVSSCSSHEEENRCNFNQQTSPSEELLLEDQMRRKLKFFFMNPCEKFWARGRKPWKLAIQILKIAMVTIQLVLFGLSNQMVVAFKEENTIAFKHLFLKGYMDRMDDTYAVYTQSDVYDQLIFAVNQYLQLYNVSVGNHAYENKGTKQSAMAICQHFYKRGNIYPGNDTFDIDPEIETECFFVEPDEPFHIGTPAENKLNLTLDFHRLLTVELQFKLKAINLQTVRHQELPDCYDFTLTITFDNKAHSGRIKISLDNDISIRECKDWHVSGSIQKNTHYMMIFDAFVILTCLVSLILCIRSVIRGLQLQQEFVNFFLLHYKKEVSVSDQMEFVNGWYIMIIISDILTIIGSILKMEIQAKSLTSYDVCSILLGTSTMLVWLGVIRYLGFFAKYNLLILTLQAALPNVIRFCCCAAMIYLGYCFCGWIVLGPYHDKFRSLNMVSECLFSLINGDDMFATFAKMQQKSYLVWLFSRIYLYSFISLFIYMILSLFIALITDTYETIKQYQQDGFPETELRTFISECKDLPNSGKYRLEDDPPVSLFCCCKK
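system = HEK293 cells stably carrying human TRPML3-YFP | doses = one concentration, 3 µM nominal, 0.3% DMSO | timing = dye loading 1 h 37 °C then 30 min ambient, 125 s read | detection = Fluo-8 calcium dye fluorescence, ex 470-495, em 515-575 nm | benchmarks = high control carbachol 87 µM, low control DMSO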
zfTRPN1 agonist: zebrafish TRPN1 (NompC) channel agonism; activation, % at 3 µM; HEK293 zebrafish TRPN1-YFP, Fluo-8 calcium fluorescence; 100% = response to 87 µM carbachol; AID 1424; 220,000 compounds, 0.18% hits;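 active = activation above its plate's cutoff, the mean activation of test wells on that plate plus 3 SD, cut at about 19% in these data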;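 also: 0% = DMSO alone and 100% = 87 µM carbachol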
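Material: zebrafish TRPN1-YFP in HEK293 cells; Doses: single test compound dose, 3 µM nominal, 0.3% DMSO; Timing: dye loading 1 h at 37 °C, then 30 min room temperature; Technique: intracellular calcium fluorescence with Fluo-8; Benchmarks: high carbachol 87 µM, low DMSO alone.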
OXTR agonist: activates the human oxytocin receptor; 320,000 compounds, 0.32% hits; CHO-OTR cells, Fluo-8 calcium fluorescence; normalized: DMSO 0%, oxytocin 100%; P30559; AID 2435; activation, % at 3 µM;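 active = activation above the mean of all tested compounds plus 3 SD, cutoff set per screening run, cut at about 20% in these data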;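 also: peak over basal fluorescence ratio from a 100 s FLIPR kinetic read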
V1aR counter: V1a receptor agonism, counter-screen for OXTR agonists | CHO-V1R cells, Fluo-8 calcium fluorescence, agonist mode; 0% DMSO, 100% 3 nM vasopressin | activation, % at 3 µM | 320,000 compounds, 0.25% hits | AID 2797;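 active = activation above the mean activation of all tested compounds plus 3 SD, per screening run, cut at about 20% in these data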;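 also: signal is peak over basal fluorescence ratio across a 100 second FLIPR read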
OXTR potentiator: potentiators of human oxytocin receptor; CHO-OTR cells, Fluo-8 calcium fluorescence, potentiator mode; 0% = oxytocin EC15, 100% = EC100; AID 2445; activation, % at 3 µM; P30559; 320,000 compounds, 0.061% hits;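 active = activation above that plate's cutoff, the mean activation of tested compounds plus 3 SD, cut at about 6.6% in these data, passing the limit was not always enough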;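 also: 100% uses oxytocin at 75 nM as the full agonist control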
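assay system = CHO-OTR cells, human receptor | schedule = compound 6 min at room temperature before oxytocin, 100 s read | detection = Fluo-8 intracellular calcium fluorescence, ex 470-495, em 515-575 nm | evaluation = normalized max/min fluorescence ratio, % activation | control set = EC15 oxytocin alone as 0%, 75 nM oxytocin (EC100) as 100%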
An asterisk follows results filed as active.

Results for CCOc1ccc(NS(=O)(=O)c2ccc(C(=O)N3CCCC(C)C3)cc2)cc1 (centres undefined) ?
OXTR agonist: 47*; V1aR counter: 39*; OXTR potentiator: -10

How did CC1CC(C)CN(CCOCCSc2ccc(Cl)cc2)C1 (centres undefined) do in these assays?
TRPML3 ag: 0; zfTRPN1 agonist: 0; OXTR agonist: 9; V1aR counter: 5; OXTR potentiator: -8

How did CCN1CCN(c2c(/C=C3\SC(=S)N(Cc4ccco4)C3=O)c(C)c(C#N)c(=O)n2C)CC1 do in these assays?
TRPML3 ag: 4; zfTRPN1 agonist: 2; OXTR agonist: 14; V1aR counter: 20*; OXTR potentiator: -10

What do the screens show for `O=C(COc1ccc(Cl)cc1)Nc1ncc([N+](=O)[O-])s1`?
TRPML3 ag: 20*; zfTRPN1 agonist: 30*

Results for Cc1ccc(-c2noc(C3CCCN(C(=O)c4ccc(F)cc4F)C3)n2)cc1 (centres undefined) ?
TRPML3 ag: 0; zfTRPN1 agonist: 0; OXTR agonist: 2; V1aR counter: 1; OXTR potentiator: -8

What do the screens show for `O=C(CSc1nc2ccccc2c2nc3ccccc3n12)NCc1ccco1`?
TRPML3 ag: 0; zfTRPN1 agonist: 1; OXTR agonist: -1; V1aR counter: 0; OXTR potentiator: -4

How did N#CC(C#N)=C1C=C2C=C(N3CCCCCC3)CCC2CC1 (centres undefined) do in these assays?
TRPML3 ag: 366*; zfTRPN1 agonist: 891*

How did CC(=O)n1cc([C@H]2C=C(C(=O)NCc3ccccc3)O[C@@H](OCc3ccc(CO)cc3)C2)c2ccccc21 do in these assays?
TRPML3 ag: 0; zfTRPN1 agonist: 1; OXTR agonist: 2; V1aR counter: 1; OXTR potentiator: -14

Results for Cc1ccc(Cl)cc1N1CCN(S(C)(=O)=O)CC1 ?
TRPML3 ag: 0; zfTRPN1 agonist: -1; OXTR agonist: 0; V1aR counter: 2; OXTR potentiator: -1

What do the screens show for `O=C(NC1CCCCC1)C(c1ccccc1)N(C(=O)c1csnn1)C1CC1` (centres undefined)?
OXTR agonist: 0; V1aR counter: -1; OXTR potentiator: -2

What do the screens show for `CC1C/C(=C/c2cccn2C)C(=O)/C(=C/c2cccn2C)C1` (centres undefined)?
TRPML3 ag: 1; zfTRPN1 agonist: 1; OXTR agonist: 58*; V1aR counter: 79*; OXTR potentiator: -23

Results for COc1ccccc1NC(=S)NC(=O)Cc1ccc(Cl)cc1 ?
OXTR agonist: 22*; V1aR counter: 33*; OXTR potentiator: -20

How did CNc1ccc2c3c(cccc13)C(=O)N(C)C2=O do in these assays?
OXTR agonist: 192*; V1aR counter: 314*; OXTR potentiator: -26

What do the screens show for `Cc1cc(C)n(-c2nc3ccccc3c(=O)n2OC2CCCCC2)n1`?
TRPML3 ag: 0; zfTRPN1 agonist: -2; OXTR agonist: -1; V1aR counter: 0; OXTR potentiator: -1

Results for CC(=O)Nc1ccc(S(=O)(=O)N2CCC(C(=O)c3ccc(F)cc3)CC2)cc1 ?
OXTR agonist: 7; V1aR counter: 8; OXTR potentiator: -9

What do the screens show for `COc1ccc(-[n+]2c(C)cc(/C=C3\Sc4ccccc4N3C)cc2C)cc1`?
TRPML3 ag: 7; zfTRPN1 agonist: 19*; OXTR agonist: 15; V1aR counter: 13; OXTR potentiator: -20

Results for N=c1n(Cc2ccc(Cl)cc2)c2ccccc2n1CC(O)COc1ccccc1 (centres undefined) ?
TRPML3 ag: 1; zfTRPN1 agonist: 2; OXTR agonist: 37*; V1aR counter: 25*; OXTR potentiator: -14

How did Cc1ccc(NC(=O)c2ccccc2NS(=O)(=O)c2ccc(Cl)s2)cc1 do in these assays?
TRPML3 ag: 13*; zfTRPN1 agonist: 27*; OXTR agonist: 15; V1aR counter: 9; OXTR potentiator: -12

How did CCOc1ccc(NS(=O)(=O)c2ccc(C(=O)NCC3(N4CCCCC4)CCCCC3)cc2)cc1 do in these assays?
OXTR agonist: 36*; V1aR counter: 25*; OXTR potentiator: -11

How did CN1CCN(C(=O)CSc2nnc(COc3ccc(Cl)cc3)o2)CC1 do in these assays?
OXTR agonist: 2; V1aR counter: 4; OXTR potentiator: -6

What do the screens show for `CCN(CC)c1ccc2cc(-c3nc4ccccc4n3C)c(=O)oc2c1`?
TRPML3 ag: 2; zfTRPN1 agonist: 7; OXTR agonist: 17; V1aR counter: 18; OXTR potentiator: -12

What do the screens show for `CC(=O)N1C(=O)C(=C2C=C(C)OC(C)=C2)c2ccccc21`?
TRPML3 ag: 0; zfTRPN1 agonist: 26*; OXTR agonist: -2; V1aR counter: -2; OXTR potentiator: 2

Results for CN1/C(=C/C=C(C#N)C#N)C(C)(C)c2ccccc21 ?
TRPML3 ag: 1; zfTRPN1 agonist: 1; OXTR agonist: -3; V1aR counter: -1; OXTR potentiator: -5

What do the screens show for `O=C(C1CCCCC1)N1CC(=O)N2CCc3ccccc3C2C1` (centres undefined)?
TRPML3 ag: 1; zfTRPN1 agonist: 1; OXTR agonist: -1; V1aR counter: 0; OXTR potentiator: -5

How did C#CCOCCOCCOCCNc1nc(N2CCN(C(=O)CCCCCCCCCCNC(=O)[C@H](CCCCN)n3cc(CCO)nn3)CC2)nc(N2CCN(C(=O)CCCCCCCCCCNC(=O)[C@@H]([C@H](C)O)n3cc(C)nn3)CC2)n1 do in these assays?
OXTR agonist: 1; V1aR counter: 12; OXTR potentiator: -8

How did COc1ccc(NS(=O)(=O)c2ccc(C(=O)N3CCCCCC3)cc2)cc1 do in these assays?
OXTR agonist: 27*; V1aR counter: 24*; OXTR potentiator: -12

Results for COc1cc(/C=C2\SC(=S)N(NC(=O)c3ccncc3)C2=O)ccc1O ?
TRPML3 ag: 7; zfTRPN1 agonist: 13; OXTR agonist: 10; V1aR counter: 14; OXTR potentiator: -4

What do the screens show for `CCOc1ccc(/C=C2/SC(=S)N(C(C(=O)O)c3ccccc3)C2=O)cc1OCC` (centres undefined)?
TRPML3 ag: 1; zfTRPN1 agonist: 1

Results for Cc1ccc(O)c(C(=O)c2cc(C#N)c(=O)n(-c3nccs3)c2)c1 ?
TRPML3 ag: 19*; zfTRPN1 agonist: 45*; OXTR agonist: 66*; V1aR counter: 54*; OXTR potentiator: -15

What do the screens show for `CC(C)N(Cc1nc(-c2ccccc2)no1)S(=O)(=O)c1ccccc1`?
TRPML3 ag: 25*; zfTRPN1 agonist: -1; OXTR agonist: -2; V1aR counter: 1; OXTR potentiator: -4

Results for CCC(=O)c1ccc(OCC(=O)OCC(=O)N(CCC#N)c2ccc3c(c2)OCCO3)cc1 ?
OXTR agonist: 16; V1aR counter: 13; OXTR potentiator: -10

Results for O=C(Nc1ccccc1)c1ccccc1NS(=O)(=O)c1ccc(Cl)s1 ?
TRPML3 ag: 16*; zfTRPN1 agonist: 29*; OXTR agonist: 10; V1aR counter: 11; OXTR potentiator: -13

Assay outcomes from PubChem.
